IC50 and Kd data for 51 compounds are collected here from ChEMBL document CHEMBL3124762, “De-novo designed library of benzoylureas as inhibitors of BCL-XL: synthesis, structural and biochemical characterization” (J Med Chem, 2014).

Assay [1] can be described thus: Inhibition of binding of biotinylated mouse BIM BH3-26mer peptide to GST-tagged mouse BCL-Xl delta C25 mutant by AlphaScreen/[…] assay. The method in brief: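 Bead-based AlphaScreen competition: compounds titrated by serial dilution from 150 µM against GST-BCL-XL ΔC25 (0.6 nM final) and biotinylated BIM BH3 26-mer (5.0 nM final). Anti-GST acceptor and streptavidin donor beads at 15 µg/mL each. Protein/acceptor and peptide/donor pairs pre-incubated 30 min. Compound plus protein complex 30 min, then peptide complex 4 h at room temperature. 1% DMSO final. IC50 from at least two separate experiments.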

Assay [2] has as its target Bcl-2-related protein A1 (Mus musculus) (UniProt Q07440). As to the kind of experiment: Inhibition of binding of wild type mBIMBH3 peptide to mouse Bcl-2-related protein A1 by surface plasmon resonance competition experiment.
The target in another assay is Bcl-2-like protein 2 (Homo sapiens, UniProt Q92843, A128E/C29S). The assay is described as follows: Inhibition of binding of wild type mBIMBH3 peptide to human Bcl-W delta C29 (C29S/A128E) mutant by surface plasmon resonance competition experiment. The method, boiled down: (§1)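 Solution competition SPR: recombinant pro-survival protein (10 nM) incubated 2 h with compound (25–0.024 µM) in HEPES 10 mM, 150 mM NaCl, 3.4 mM EDTA, 0.005% Tween 20, pH 7.4. Mixture then injected over CM5 chip bearing immobilized wild-type mBIMBH3 26-mer, with inert mutant mBIMBH3 surface as reference. IC50 is the mean of three independent experiments ± SEM.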
Chain of Bcl-2-like protein 2 (Q92843 2-193 C29S/A128E limits assumed): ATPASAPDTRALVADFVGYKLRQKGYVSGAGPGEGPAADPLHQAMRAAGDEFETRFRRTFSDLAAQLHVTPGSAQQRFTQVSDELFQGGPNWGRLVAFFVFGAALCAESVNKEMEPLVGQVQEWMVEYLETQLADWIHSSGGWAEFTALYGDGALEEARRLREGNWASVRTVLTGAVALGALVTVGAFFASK

A short description of assay [3]: Inhibition of binding of wild type mBIMBH3 peptide to human Bcl-2 delta C22 mutant by surface plasmon resonance competition experiment. The method in brief:
as §1

The target of assay [4] is T1, Bcl-2-like protein 1 (Homo sapiens, UniProt Q07817). As to the kind of experiment: Direct binding affinity to free Bcl-XL (unknown origin) assessed as […] measured for 60 secs by surface plasmon resonance. The method in brief:
(§2)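 Biacore S51 direct binding. GST-BCL-XL captured on an amine-coupled anti-GST antibody surface (about 1200 RU), in phosphate buffer pH 7.4 with 150 mM NaCl, 1 mM EDTA, 0.03% Tween 20 and 5% DMSO. Each cycle, 30 nM wt-BIM 26-mer pre-blocks the groove on the reference spot. Double referencing, 4–6% DMSO solvent correction, 1:1 fit with mass transport; Kd = kd/ka.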

Assay [5] is described as follows: Inhibition of binding of wild type mBIMBH3 peptide to human Bcl-XL delta C24 mutant by surface plasmon resonance competition experiment. The method, boiled down:
as §1

In assay [6] the target is T1, Bcl-2-like protein 1. As to the kind of experiment: Direct binding affinity to Bcl-XL (unknown origin) pre-saturated with 26-mer-wt-Bim assessed as dissociation constant measured for 120 secs by surface plasmon resonance. The method, boiled down:
as §2

A short description of assay [7]: Inhibition of binding of wild type mBIMBH3 peptide to human/mouse chimeric MCL1 by surface plasmon resonance competition experiment. The method, boiled down: as §1

T1 sequence (Q07817 whole entry): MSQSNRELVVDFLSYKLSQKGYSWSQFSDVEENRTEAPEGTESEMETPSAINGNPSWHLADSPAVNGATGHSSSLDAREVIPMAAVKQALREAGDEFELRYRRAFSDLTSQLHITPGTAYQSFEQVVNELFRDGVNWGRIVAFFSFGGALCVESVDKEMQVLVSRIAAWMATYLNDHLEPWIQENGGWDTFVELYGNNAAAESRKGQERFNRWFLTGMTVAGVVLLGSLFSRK
Chain of Bcl-2-related protein A1 (Mus musculus) (Q07440 whole entry, looked up): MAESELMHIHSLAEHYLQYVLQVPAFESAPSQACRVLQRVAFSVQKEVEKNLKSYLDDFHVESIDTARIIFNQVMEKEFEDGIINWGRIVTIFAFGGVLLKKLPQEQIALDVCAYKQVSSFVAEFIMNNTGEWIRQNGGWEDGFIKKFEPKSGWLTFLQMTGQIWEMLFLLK

In turn, `CCCN(C(=O)N[C@@H](CSCC(C)C)C(=O)O)C(=O)c1cccc(C#Cc2ccccc2)c1` came in with a concentration for half-maximal inhibition (IC50) in assay [1] of 15 µM.
The same measure, in the same setting: to `CCCN(C(=O)N[C@@H](CSCCCc1ccccc1)C(=O)O)C(=O)c1cccc(C#Cc2ccccc2)c1` belongs 73 µM.
The compound `CCCN(C(=O)N[C@@H](CSCc1ccccc1-c1ccccc1)C(=O)O)C(=O)c1cccc(C#Cc2ccccc2)c1` had an IC50 in assay [1] of 146 µM.
On the same count and under the same terms, to `CCCN(C(=O)N[C@@H](CSCCc1ccccc1)C(=O)O)C(=O)c1cccc(C#Cc2ccccc2)c1` belongs 21 µM.
As for `CCCN(C(=O)N[C@@H](CSc1ccccc1)C(=O)O)C(=O)c1cccc(C#Cc2ccccc2)c1`, the IC50 in assay [1] was 25 µM.
The same measure, in the same setting: under `CCCN(C(=O)N[C@@H](CSCc1ccc(OC)cc1)C(=O)O)C(=O)c1cccc(C#Cc2ccccc2)c1` stands 21 µM; under `CCCN(C(=O)N[C@@H](CSCC(C)C)C(=O)O)C(=O)c1cccc(C#Cc2cccc(F)c2)c1`, 69 µM; under `CCCN(C(=O)N[C@@H](CSCC(C)C)C(=O)O)C(=O)c1cccc(C#Cc2ccc(F)cc2)c1`, 9 µM.
Same read-out and setting: under `CCCN(C(=O)N[C@@H](CSCC(C)C)C(=O)O)C(=O)c1cccc(C#Cc2ccccc2C)c1` stands 57 µM; under `CCCN(C(=O)N[C@@H](CSCC(C)C)C(=O)O)C(=O)c1cccc(C#Cc2cccc(C)c2)c1`, 51 µM; under `CCCN(C(=O)N[C@@H](CSCC(C)C)C(=O)O)C(=O)c1cccc(C#Cc2ccc(C)cc2)c1`, 50 µM.
On the same count and under the same terms, to `CCCN(C(=O)N[C@@H](CSCC(C)C)C(=O)O)C(=O)c1cccc(C#Cc2ccc(Oc3ccccc3)cc2)c1` belongs > 150 µM; to `CCCN(C(=O)N[C@@H](CSCC(C)C)C(=O)O)C(=O)c1cccc(C#Cc2ccc(C(C)(C)C)cc2)c1`, > 150 µM.
`CCCN(C(=O)N[C@@H](CSCC(C)C)C(=O)O)C(=O)c1cccc(C#Cc2ccncc2)c1`: the IC50 in assay [1] was > 150 µM.
Still for that read-out and setting: to `CCCN(C(=O)N[C@@H](CSCC(C)C)C(=O)O)C(=O)c1cccc(C#Cc2cccnc2)c1` belongs > 150 µM; to `CCCN(C(=O)N[C@@H](CSCC(C)C)C(=O)O)C(=O)c1cccc(C#Cc2ccccc2F)c1`, 39 µM.
In the case of `CCCN(C(=O)N[C@@H](CSCC(C)C)C(=O)O)C(=O)c1cccc(C#Cc2ccc(F)cc2F)c1`, the concentration for half-maximal inhibition (IC50) in assay [2] is > 25 µM; on Bcl-2-like protein 2 it was > 25 µM; in assay [3], > 25 µM; in assay [5], 4.4 µM; in assay [1] it was 22 µM; in assay [7], > 25 µM. The Kd at Bcl-2-like protein 1 [4] came to 4.9 µM; at Bcl-2-like protein 1 [6], 2.1 µM.
On to `CCCN(C(=O)N[C@@H](CSCc1ccc(Br)cc1)C(=O)O)C(=O)c1cccc(C#Cc2ccc(F)cc2F)c1`, for which the Kd at Bcl-2-like protein 1 [4] was found to be 6.9 µM; at Bcl-2-like protein 1 [6], 4 µM. The compound further registered an IC50 in assay [1] of 13 µM.
Regarding `CCCN(C(=O)N[C@@H](Cc1c[nH]c2ccccc12)C(=O)O)C(=O)c1cccc(-c2ccccc2)c1`, the IC50 in assay [1] is 108 µM.
On the same count and under the same terms, to `CCCN(C(=O)NCCSCc1ccccc1)C(=O)c1cccc(-c2ccccc2)c1` belongs > 150 µM.
Still for that read-out and setting: to `CCCN(C(=O)N[C@@H](CSCc1ccccc1)C(=O)OC)C(=O)c1cccc(-c2ccccc2)c1` belongs > 150 µM; to `CCCN(C(=O)N[C@@H](CSCc1ccccc1)C(N)=O)C(=O)c1cccc(-c2ccccc2)c1`, > 150 µM.
With `CCCN(C(=O)N[C@@H](CSCc1ccccc1)C(=O)O)C(=O)c1cccc(-c2ccc(F)cc2)c1`, in assay [1], the IC50 was determined as 125 µM.
Turning to `CCCN(C(=O)N[C@@H](CSCc1ccccc1)C(=O)O)C(=O)c1cccc(-c2ccc(C)cc2)c1`, the concentration for half-maximal inhibition (IC50) in assay [1] came out at 77 µM.
Same read-out and setting: under `CCCN(C(=O)N[C@@H](CSCc1ccccc1)C(=O)O)C(=O)c1cccc(-c2ccccc2Cl)c1` stands 102 µM.
As to `CCCN(C(=O)N[C@@H](CSCc1ccccc1)C(=O)O)C(=O)c1cccc(-c2ccc(OC)cc2)c1`, the 50% inhibitory concentration (IC50) in assay [1] is > 150 µM.
For `CCCN(C(=O)N[C@@H](CSCc1ccccc1)C(=O)O)C(=O)c1cccc(-c2ccc(Cl)cc2)c1`, the IC50 in assay [1] turned out to be 86 µM.
Same read-out and setting: under `CCCN(C(=O)N[C@@H](CSCc1ccccc1)C(=O)O)C(=O)c1cccc(-c2ccc(Cl)c(Cl)c2)c1` stands 78 µM; under `CCCN(C(=O)N[C@@H](CSCc1ccccc1)C(=O)O)C(=O)c1cccc(-c2cccc3ccccc23)c1`, 62 µM.
Still for that read-out and setting: under `CCCN(C(=O)N[C@@H](CSCc1ccccc1)C(=O)O)C(=O)c1cccc(-c2ccc3ccccc3c2)c1` stands 63 µM.
Still for that read-out and setting: under `CCCN(C(=O)N[C@@H](CSCc1ccccc1)C(=O)O)C(=O)c1cccc(Cc2ccccc2)c1` stands > 150 µM; under `CCCN(C(=O)N[C@@H](CSCc1ccccc1)C(=O)O)C(=O)c1cccc(C#Cc2ccccc2)c1`, 35 µM; under `CCCN(C(=O)N[C@@H](CSCc1ccccc1)C(=O)O)C(=O)c1cccc(/C=C/c2ccccc2)c1`, 141 µM.
In turn, `CCCN(C(=O)N[C@@H](CSCc1ccccc1)C(=O)O)C(=O)c1cccc(CCc2ccccc2)c1` yielded an IC50 in assay [1] of 55 µM.
Still for that read-out and setting: to `CCCSC[C@H](NC(=O)N(CCC)C(=O)c1cccc(C#Cc2ccccc2)c1)C(=O)O` belongs 21 µM.
The same measure, in the same setting: under `CCCN(C(=O)N[C@@H](CSC(C)C)C(=O)O)C(=O)c1cccc(C#Cc2ccccc2)c1` stands 33 µM.
The same measure, in the same setting: to `CCCN(C(=O)N[C@@H](CSCC1CCCCC1)C(=O)O)C(=O)c1cccc(C#Cc2ccccc2)c1` belongs 42 µM.
With `CCN(C(=O)N[C@@H](CSCc1ccccc1)C(=O)O)C(=O)c1cccc(-c2ccccc2)c1`, in assay [1], the IC50 amounted to 128 µM.
Take `CCCN(C(=O)N[C@@H](CSCc1ccccc1)C(=O)O)C(=O)c1cccc(-c2ccccc2)c1`: the IC50 in assay [1] came out at 109 µM.
Regarding `CCCCN(C(=O)N[C@@H](CSCc1ccccc1)C(=O)O)C(=O)c1cccc(-c2ccccc2)c1`, the IC50 in assay [1] turned out to be 138 µM.
Turning to `CCC(C)N(C(=O)N[C@@H](CSCc1ccccc1)C(=O)O)C(=O)c1cccc(-c2ccccc2)c1` (some centres undefined), in assay [1], the IC50 was > 150 µM.
Still for that read-out and setting: to `CC(C)N(C(=O)N[C@@H](CSCc1ccccc1)C(=O)O)C(=O)c1cccc(-c2ccccc2)c1` belongs > 150 µM; to `O=C(O)[C@H](CSCc1ccccc1)NC(=O)N(Cc1ccccc1)C(=O)c1cccc(-c2ccccc2)c1`, > 150 µM.
With `Cc1ccc(CN(C(=O)N[C@@H](CSCc2ccccc2)C(=O)O)C(=O)c2cccc(-c3ccccc3)c2)cc1`, in assay [1], the half-inhibitory concentration (IC50) is > 150 µM.
The same measure, in the same setting: to `CCCN(C(=O)NC)C(=O)c1cccc(-c2ccccc2)c1` belongs > 150 µM; to `CCCN(C(=O)N[C@@H](CC(C)C)C(=O)O)C(=O)c1cccc(-c2ccccc2)c1`, > 150 µM; to `CCCN(C(=O)N[C@@H](Cc1ccccc1)C(=O)O)C(=O)c1cccc(-c2ccccc2)c1`, > 150 µM.
As to `CCCN(C(=O)N[C@@H](Cc1ccc(O)cc1)C(=O)O)C(=O)c1cccc(-c2ccccc2)c1`, in assay [1], the half-inhibitory concentration (IC50) is > 150 µM.
On the same count and under the same terms, under `CCCN(C(=O)N[C@@H](CCc1ccccc1)C(=O)O)C(=O)c1cccc(-c2ccccc2)c1` stands > 150 µM; under `CCCN(C(=O)N[C@@H](Cc1ccc2ccccc2c1)C(=O)O)C(=O)c1cccc(-c2ccccc2)c1`, > 150 µM.
For `O=C(NS(=O)(=O)c1ccc(NCCSc2ccccc2)c([N+](=O)[O-])c1)c1ccc(-c2ccc(F)cc2)cc1`, the IC50 in assay [2] was 14.2 µM; at Bcl-2-like protein 2, > 25 µM; in assay [3], 14.7 µM; in assay [5], 0.196 µM; in assay [7], 22 µM.
